ChEMBL document CHEMBL5352453, “Hit-to-lead optimization of a 2-aminobenzimidazole series as new candidates for chagas disease” (Eur J Med Chem, 2023)

What was measured:
[1] = Selectivity index, ratio of CC50 for cytotoxicity against human MRC5 cells to EC50 for Trypanosoma cruzi Tulahuen CL2 amastigotes expressing beta galactosidase infected in human MRC5 cells; type: toxicity, cell-based; conditions: read-out: Selectivity Index
Method in brief: (§1)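 T. cruzi Tulahuen CL2 β-galactosidase strain grown in MRC-5 cells (MEM, 5% heat-inactivated FCS, 37 °C, 5% CO2). MRC-5 cells (4 x 10^3/well) plus parasites (4 x 10^4/well) exposed 7 days to 4-fold dilutions from 64 µM down; final DMSO <1%. CPRG with Nonidet added, absorbance at 540 nm after 4 h. IC50 calculated against untreated-infected (100%) and non-infected (0%) controls. SI = MRC-5 CC50/IC50.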

[2] = system: Trypanosoma cruzi; experiment: Antitrypanosomal activity against Trypanosoma cruzi Tulahuen CL2 amastigotes expressing beta galactosidase infected in human MRC5 cells assessed as reduction in parasite burden using chlorophenol red beta-D-galactopyranoside as substrate and measured after 7 days by spectrophotometric analysis; type: functional, organism-based; conditions: Tulahuen CL2, MRC5, 168 h; method in brief: as §1
[3] = Metabolic stability in CD1 mouse liver microsomes assessed as intrinsic clearance measured upto 60 mins by LC-MS/MS analysis; type: ADME; conditions: read-out: CLH
Method in brief: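 CD1 mouse liver microsomes at 0.25 mg/mL, compound at 0.5 µM, pH 7.4, 37 °C, started with NADPH. Sampled at 0, 5, 10, 20, 30 and 60 min and quenched with acetonitrile:methanol containing tolbutamide. Measured by LC-MS/MS; CLint (k × 1000/0.25, µL/min/mg) derived by non-linear regression of % remaining over time.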

| Structure (SMILES) | selectivity ratio [1] | IC50 [2] [µM] | microsomal CLint [3] [µL/min/mg] |
| --- | --- | --- | --- |
| CCCn1c(NC(=O)Cc2ccc(F)cc2)nc2ccc(C(=O)O)cc21 | 1 | > 64 |  |
| Cn1nccc1C(=O)Nc1nc2cncnc2n1CC(F)(F)F | 3 | 8.2 | 24 |
| Cn1nncc1C(=O)Nc1nc2ccc(C#N)cc2n1CC(F)(F)F | > 3 | 24 |  |
| CCCn1c(NC(=O)c2ccc(C(F)(F)F)nc2)nc2cccnc21 | 15 | 3.2 |  |
| Cc1nc(C)c(C(=O)Nc2nc3ccc(C#N)cc3n2CC(F)(F)F)s1 | 14 | 0.54 | 595 |
| CCCn1c(NC(=O)c2ccc(F)cc2)nc2ccc(F)cc21 |  | > 64 |  |
| CCCn1c(NC(=O)Cc2ccc(F)cc2)nc2ccc(C(=O)N3CCOCC3)cc21 | > 2 | 35 | 23 |
| Cn1ncc(C(=O)Nc2nc3ccc(C#N)cc3n2CC(F)(F)F)n1 | 1 | 64 |  |
| Cc1nnn(CC(=O)Nc2nc3ccc(C#N)cc3n2CC(F)(F)F)n1 | > 6 | 11 | 25 |
| Cn1nccc1C(=O)Nc1nc2ccc(C#N)cc2n1CCF | 2 | 8.4 | 154 |
| CCCn1c(NC(=O)Cc2ccc(F)cc2)nc2ccc(C(=O)OC)cc21 | 35 | 0.53 | 1250 |
| O=C(Cc1ccc(Cl)cc1)Nc1nc2ccccc2[nH]1 |  | > 64 |  |
| CCCn1c(NC(=O)Cc2ccc(F)cc2)nc2c(F)cccc21 | 1 | > 64 | 715 |
| CCCn1c(NC(=O)Cc2ccc(Cl)cc2)nc2ccc(F)cc21 | 102 | 0.56 | 1590 |
| CC(=O)N1CCC(n2c(NC(=O)c3ccnn3C)nc3ccc(C#N)cc32)CC1 | 1 | 64 | 23 |
| N#Cc1ccc2nc(NC(=O)c3ccccn3)n(CC(F)(F)F)c2c1 | > 7 | 9.3 | 236 |
| CC(C)(O)Cn1c(NC(=O)c2ccc(C(F)(F)F)nc2)nc2ccc(C#N)cc21 | 1 | 37 | 23 |
| N#Cc1ccc2nc(NC(=O)c3ccnn3C3CC3)n(CC(F)(F)F)c2c1 | 3 | 0.99 |  |

| Structure (SMILES) | selectivity ratio [1] | IC50 [2] [µM] | microsomal CLint [3] [µL/min/mg] |
| --- | --- | --- | --- |
| O=C(Cc1ccc(Cl)cc1)Nc1nc2ccccc2s1 |  | > 64 |  |
| CCCn1c(NC(=O)Cc2ccc(F)cc2)nc2ccc(C(=O)NCOC)cc21 | 7 | 8.3 | 128 |
| O=C(Nc1nc2cc(F)ccc2n1C1CCNCC1)c1cccnc1 | 3 | 9.2 |  |
| CN1CCC(n2c(NC(=O)c3ccnn3C)nc3ccc(C#N)cc32)CC1 | > 2 | 34 | 72 |
| O=C(Nc1nc2cncnc2n1CC(F)(F)F)c1cc(C(F)(F)F)n[nH]1 | 4 | 7.5 |  |
| Cn1cc(C(=O)Nc2nc3ccc(C#N)cc3n2CC(F)(F)F)cn1 | 1 | 64 |  |
| Cc1cc(C(=O)Nc2nc3ccc(C#N)cc3n2CC(F)(F)F)[nH]n1 | 1 | 36 |  |
| N#Cc1ccc2nc(NC(=O)c3ccnc(C(F)(F)F)c3)n(CC(F)F)c2c1 | 24 | 0.51 |  |
| CCCn1c(NS(=O)(=O)c2ccc(Br)cc2)nc2ccccc21 |  | > 64 |  |
| COCCn1c(NC(=O)c2ccc(C(F)(F)F)nc2)nc2ccc(C#N)cc21 | 1 | 64 |  |
| Cc1ccc(C(=O)Nc2nc3ccc(C#N)cc3n2CC(F)(F)F)cn1 | 1 | 64 |  |
| Cn1nccc1C(=O)Nc1nc2cc(CO)ccc2n1CC(F)(F)F | 1 | 64 |  |
| CCCn1c(NC(=O)Nc2ccc(Cl)cc2)nc2ccccc21 |  | > 64 |  |
| O=C(Nc1nc2cncnc2n1CC(F)(F)F)c1ccnc(C(F)(F)F)c1 | 5 | 1.1 |  |
| Cn1nccc1C(=O)Nc1nc2cc(S(C)(=O)=O)ccc2n1CC(F)(F)F | 6 | 2.2 |  |
| N#Cc1ccc2nc(NC(=O)c3ccnc(C(F)(F)F)c3)n(CCF)c2c1 | 1 | 49 |  |
| CCCn1c(CCNC(=O)Cc2ccc(Cl)cc2)nc2ccccc21 |  | 33 |  |
| CCCn1c(NC(=O)Cc2cc(F)ccc2F)nc2ccccc21 |  | 2.2 |  |
